Most compounds without a hit are left out; they make up all but 9.2% or so of the library.
Dynein transport: inhibitors of GR-EGFP nuclear translocation, primary screen, dynein cargo transport inhibitor project, imaging, high-content, 3617.4 mouse cells; test concentration mostly 20 µM; stimulated with dexamethasone, 1 µM; hits give low values; z-score, hits read low; actives 0.47% (n = 220,000); AID 1381, 2008;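 active means plate z-score of nuclear minus cytoplasmic receptor signal below a set negative limit, without overly bright fluorescence or cell loss, cut at about -3.5 in these data, passing the limit was not always enough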;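 further: z-score of nuclear minus cytoplasmic ring GR-EGFP intensity difference per well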
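Also added – dexamethasone, 1.0 µM final · Buffer or medium – tet-free, stripped-serum medium · Schedule – induction 48 h, compound 1 h, agonist 30 min · Detection – formaldehyde fixation, Hoechst nuclear stain, 10x automated fluorescence imaging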
Autophagy mod: autophagy modulators in MEF cells, primary screen, imaging, high-content, MEF GFP-LC3; MEF GFP-LC3 puncta imaging; test concentration mostly 10 µM; actives 0.98% (n = 190,000); calls only at 10 µM (by protocol);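 active means percentage of spot-positive cells more than 3 SD above its plate mean, without a fluorescence outlier flag or 80% toxicity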;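 further: spot-positive cell cutoff set from DMSO-treated cells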
PTEN del growth: growth suppression of PTEN-null HCT116, primary screen, cell-based, CellTiter-Glo; HCT116 PTEN-null viability, 60 h; hits give low values; viability, % at 10 µM; actives 1.2% (n = 140,000); AID 827, 2007;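 active means viability at or below a set limit, 4 SD under the median of all tested compounds, cut at about 3.7% in these data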;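 further: PTEN knockout HCT116 line with beta catenin targeted HCT116 as companion control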
Lmaj promast: Leishmania major promastigote growth inhibition, primary screen | Leishmania major promastigotes, resazurin fluorescence viability | actives 9% (n = 200,000) | AID 1063, 2008 | inhibition, % at 10 µM; in the data active means inhibition above about 50%;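 further: promastigotes grown with compound for 44 hours at 28 °C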
bCat KO growth: primary screen for growth suppressors in beta-catenin knockout HCT116 cells (colon tumor, human); HCT116 beta-catenin knockout viability, CellTiter-Glo, 60 h; hits give low values; viability, % at 10 µM; actives 1.5% (n = 140,000);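 active means viability at or under a set limit, the compound median less 4 SD, cut at about 6% in these data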;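 further: 0% = Hyamine 1622 control at 20 µM and 100% = untreated cell control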
* = called active by the depositor; i = inactive; . = no result given; + = active, no number.

SMILES	Dynein transport	Autophagy mod	PTEN del growth	Lmaj promast	bCat KO growth
Cc1cccc(C)c1OCC(O)CN1CCC(CN2C(=O)c3cccc4cccc(c34)C2=O)CC1 (stereo not given)	0.392	+	1.2*	93.1*	1.1*
NC(=Nc1ccc(N)cc1)C(N)=Nc1ccc(N)cc1	-0.778	.	.	.	.
Cc1nn2c(N3CCCC3)cc(C(C)C)nc2c1-c1ccccc1	0.808	i	72.1	86.7*	89.2
O=C(Nc1c2c(nn1-c1ccc(F)cc1)CS(=O)C2)c1ccc(S(=O)(=O)N2CCOCC2)cc1 (stereo not given)	0.462	i	.	-6.8	.
COC(=O)CSc1[nH]c2ccc(F)cc2c1[N+](=O)[O-]	-1.01	.	.	.	.
COc1ccc(NC(=S)N(CCO)Cc2cc3c(C)cc(C)cc3[nH]c2=O)cc1	-0.302	.	.	.	.
CCC(C)(c1nnnn1-c1c(C)cccc1C)N(N=O)c1cccc(C(F)(F)F)c1 (stereo not given)	2.81	i	60.6	100.0*	57.8
COc1ccc(O)c(/C=N/NC(=O)c2ccc(CSc3nc(C)cc(C)n3)cc2)c1	-0.0415	i	10.0	98.6*	7.9
COc1ccc(C(=O)N/N=C/c2ccccc2C(=O)O)cc1OC	-0.662	.	.	.	.
Cc1ccc(C2c3c(C)nn(-c4ccc([N+](=O)[O-])cc4)c3N=C3C(=O)Nc4ccccc4N32)cc1 (stereo not given)	0.485	i	.	98.6*	.
COc1ccc(N2CCN(C(=O)c3ccc4ccccc4n3)CC2)cc1	1.21	i	.	7.9	.
Cc1nn(Cc2ccc(Cl)c(Cl)c2)c(C)c1NC(=O)c1cc(-c2ccc3c(c2)OCO3)on1	0.655	i	1.8*	77.2*	1.5*
Cc1nc2ccccc2nc1OCC(=O)NCC(F)(F)F	1.88	i	95.0	58.3*	96.1
Cc1ccc2c(C(=O)CN3CCN(C(=O)c4ccco4)CC3)c(C)[nH]c2c1	-0.726	.	.	.	.
Cc1[nH]n(-c2ccccc2)c(=O)c1/C=N/NC(=O)c1cccc([N+](=O)[O-])c1	-0.199	i	2.6*	-3.8	2.4*
CCOc1cccc(-c2nn(-c3ccccc3)cc2/C=C(/C#N)C(=O)NCCCn2ccnc2)c1	-0.54	i	7.8	100.3*	9.6
Cc1cccc(CN2C(=O)N/C(=C/c3cc(C)n(-c4cc(C)ccn4)c3C)C2=O)c1	0.17	i	53.6	31.6	61.2
CCOC(=O)C1CCCN(CCC(=O)Nc2ccccc2)C1 (stereo not given)	0.0988	i	101.8	-2.6	96.2
Cc1ccc(-n2c(=O)c3c4c(sc3n(Cc3cc(=O)n5ccccc5n3)c2=O)CCC4)cc1C	-0.106	i	69.7	74.0*	76.1
O=C(CNC(=S)NC(=O)c1ccc(Cl)cc1)c1ccccc1	2.01	i	95.8	88.4*	99.5
CCCCC(CC)Cn1c2nc3ccccc3nc2c2c(=N)oc(C)nc21 (stereo not given)	-1.3	i	2.5*	26.3	4.5*
COc1cc(OC)c(N(C)S(=O)(=O)c2cccc(C(=O)OCC(=O)c3c[nH]c4ccccc34)c2)cc1Cl	0.903	i	41.5	97.4*	42.7
CC(C)(C)NCCCCOc1ccccc1F	0.135	i	106.1	99.6*	89.3
COCCN(Cc1cc2cccc(C)c2[nH]c1=O)C(=O)c1ccccc1	-1.39	i	98.6	-3.4	93.2
Cc1cccc2[nH]c3c(N4CCC5(CC4)OCCO5)ncnc3c12	0.0604	i	30.2	42.8	29.2
SMILES	Dynein transport	Autophagy mod	PTEN del growth	Lmaj promast	bCat KO growth
CCOC(=O)c1c(C)[nH]c(C(=O)CSc2nnc(-c3ccncc3)n2CC)c1C	-0.0126	i	102.0	3.0	99.5
O=C(NCc1ccccc1)C1=C[C@@H](c2ccc(Br)cc2)C[C@@H](OCc2ccc(CO)cc2)O1	-0.427	i	.	54.9*	.
COc1ccc(CCC(C)Nc2ccc(F)cc2)cc1 (stereo not given)	-0.121	i	97.4	-1.3	94.6
Cc1ccccc1Cn1nc(C)c(NC(=O)C2c3ccccc3Oc3ccccc32)c1C	0.725	i	83.6	84.3*	84.9
CC(C)C(C)NC(=O)COc1ncnc2sccc12 (stereo not given)	1.18	i	.	5.3	.
Cc1nc2cc(-c3cccc(F)c3)nn2c(C)c1CCC(=O)NC(C)c1ccc2c(c1)OCCO2 (stereo not given)	-0.205	i	76.2	96.7*	83.9
CC(=O)Nc1ccc(OCC(O)CN2C(C)(C)CC(O)CC2(C)C)cc1 (stereo not given)	-0.814	i	96.9	-3.8	88.5
COc1ccc(/C=C/C(=O)Nc2cccc(C(C)=O)c2)cc1	0.972	i	83.2	85.5*	85.3
O=c1c2c(n3cnnc3n1-c1ccccc1)-c1ccccc1CC21CCCC1	-0.0117	i	94.8	65.8*	100.5
COC(=O)C1=C(C)N(c2cc(Cl)cc(Cl)c2)C(=O)C1	-3.16	i	65.3	86.5*	65.8
COc1ccc(O)c(/C=N/n2c(-c3ccco3)csc2=Nc2cccnc2)c1	0.12	i	75.8	91.2*	78.0
COc1ccc(C2C=C(C)Nc3nc4ccccc4n32)cc1 (stereo not given)	-0.714	i	.	-2.0	.
Nc1nonc1-c1nc2ccccc2n1CC(=O)N/N=C\c1ccc(-c2ccc(Cl)cc2)o1	-0.508	i	86.7	-3.7	76.9
COc1ccc(N(CC(=O)Nc2ccccc2F)S(=O)(=O)c2ccc(C)c([N+](=O)[O-])c2)cc1	1.13	i	.	21.1	.
Clc1ccc(Sc2oc(/C=N/n3cnnc3)cc2Br)cc1	-0.123	i	68.1	71.0*	17.6
COc1ccc(/C(C)=N/NC(=O)c2cc(-c3cccnc3)nc3ccccc23)cc1	-0.097	i	93.7	-5.7	87.9
COc1cc2c(cc1OC)C(c1ccc(-c3ccc(Cl)cc3Cl)o1)=NCC2	0.554	i	13.3	27.1	11.4
O=C(CSc1cccc[n+]1[O-])Nc1ccccc1Oc1ccccc1	-0.277	i	.	100.2*	.
CCCC(C(=O)NC1CCCC1)N(Cc1ccc2c(c1)OCO2)C(=O)c1snc(C(N)=O)c1N (stereo not given)	-0.583	i	72.6	53.6*	70.8
Cc1ccc(C)n1-c1ccc(C(=O)Nc2ccccc2F)cc1	0.743	i	.	4.2	.
CCOC(=O)c1ccc(N2C(=O)CC(Sc3nnc(C)s3)C2=O)cc1 (stereo not given)	-3.53*	i	111.2	-2.4	97.7
CN(c1ccccc1)S(=O)(=O)c1cccc(NC(=O)CN2CCc3ccccc3C2)c1	-0.248	i	.	7.1	.
CCOC(=O)Cc1csc(NC(=O)/C=C\c2ccccc2Cl)n1	0.184	i	.	9.2	.
CC1(C)CC(=O)C(C(C#Cc2ccccc2)C2=C(O)CC(C)(C)CC2=O)=C(O)C1	-1.96	i	93.2	-1.9	80.3
Cc1cc(=O)[nH]c(SCC(=O)Nc2nnc(CC(C)C)s2)n1	0.468	i	96.8	-7.6	96.5
O=C(CSc1nnc(-c2ccccn2)n1Cc1ccccc1)N1CCOCC1	1.03	i	.	-2.3	.
Cc1ccc(S(=O)(=O)N2CCN(c3cnn(-c4ccccc4)c(=O)c3Cl)CC2)cc1	0.21	i	98.6	6.9	93.8

Assay outcomes from PubChem BioAssay.
